High-throughput results as filed in PubChem BioAssay.
GASC-1 inh = inhibitors of GASC-1 histone demethylase, primary screen, biochemical, fluorescence, DELFIA europium | hit rate 0.069% among 330,000 | Lysine-specific demethylase 4C (Homo sapiens), Q9H3R0 | AID 2099, 2009 | GST-JMJD2C(1-420) H3K9me3 demethylation | inhibition, % at 2.35 µM;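 active = more than half of a compound's replicate wells show inhibition beyond 50%, single wells judged on their own value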;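 note: signal counts dimethyl H3K9 product captured on neutravidin plate; 0% = median of DMSO wells and 100% = 0.3 times that DMSO median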
GRIN3A LBD mod = binders of NR3A ligand-binding domain, primary screen, biophysical, differential scanning fluorimetry, uHTS; NR3A LBD differential scanning fluorimetry, Tm shift; 0% = protein alone, 100% = glycine-bound protein; Tm shift relative to glycine control, % at 25 µM; hit rate 2.5% among 340,000; AID 1259313, 2017;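 active = melting temperature shift of at least 10% of the positive control shift, at one fixed dose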
Rtt109 HAT inh = inhibitors of C. albicans Rtt109/Vps75 HAT, primary screen, biochemical, ThioGlo CoA-SH fluorescence, plate reader; AID 540336, 2011; hit rate 0.16% among 330,000; Histone acetyltransferase RTT109 (Candida albicans (strain SC5314 / ATCC MYA-2876)), …; purified Rtt109/Vps75, 4 h; inhibition, % at 34.9 µM;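 active = inhibition of at least 50% in every replicate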
Target sequence (Q5AAJ8 whole entry, looked up): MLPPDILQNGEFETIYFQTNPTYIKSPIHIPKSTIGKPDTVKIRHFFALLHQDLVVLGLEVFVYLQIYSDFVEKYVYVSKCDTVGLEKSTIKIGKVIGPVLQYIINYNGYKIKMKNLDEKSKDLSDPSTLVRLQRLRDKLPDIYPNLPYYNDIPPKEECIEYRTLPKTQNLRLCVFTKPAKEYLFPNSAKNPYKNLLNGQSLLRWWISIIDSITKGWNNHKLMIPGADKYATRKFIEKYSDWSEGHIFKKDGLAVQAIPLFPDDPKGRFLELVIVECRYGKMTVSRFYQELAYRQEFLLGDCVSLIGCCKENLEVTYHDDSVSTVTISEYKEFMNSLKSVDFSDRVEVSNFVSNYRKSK
T cell modulator = modulators of CD8 T cell-vesicle binding, primary screen, mouse 2C CD8+ T cells, flow cytometry; 2C CD8+ T cell-vesicle binding; hits give low values; response (vesicle binding), % at 7 µM; hit rate 0.068% among 330,000; AID 2052, 2009;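 active = response, share of CD8 T cells binding vesicles, and their 90th percentile fluorescence all below set limits, cut at about 80% in these data, passing the limit was not always enough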;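 note: values below 100% mean blocked vesicle binding to the CD8+ T cells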
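Test system: purified 2C TCR transgenic mouse naive CD8+ T cells. Probe or stimulus: QL9-peptide-loaded Drosophila micro-vesicles bearing Ld, ICAM-1 and B7-1. Incubation: binding step 1.5 h, 37 °C, antibody labelling 20 min, ice. Measured by: flow cytometry of vesicle-bound cells.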
The depositor's hits bear a star; i = inactive; · = no result given. Most compounds without a hit are left out; they make up all but 2.8% or so of the library.

SMILES	GASC-1 inh	GRIN3A LBD mod	Rtt109 HAT inh	T cell modulator
N#C/C(=C\Nc1ccccc1O)c1nc2ccccc2o1	-1	27*	5	222
CC1CCCN(C(=O)Cc2cn(Cc3cccc(Cl)c3)c3ccccc23)C1 (stereo unspecified)	13	6	-2	235
O=c1[nH]c(-c2ccc(O)cc2)nc2scc(-c3cccs3)c12	7	19*	-4	215
COc1ccc(NC(=S)N(CCC(C)C)C2CCN(C(C)C)CC2)cc1Cl	-5	19*	11	243
O=C(CCN1CCCCCC1)Nc1ccc(F)c(F)c1	-3	673*	10	592
NC1=NC(c2ccccc2)N=C(Nc2ccccc2)N1 (stereo unspecified)	-5	·	·	169
Cc1nc(C)c(-c2csc(Nc3ccc(F)cc3)n2)s1	3	15*	11	168
O=C(Nc1ccc2oc(-c3ccccc3)nc2c1)c1cccs1	6	11*	-2	240
COC(=O)[C@]1(C)N[C@H](CN(C)C(=O)Nc2ccccc2)[C@@H]2C(=O)N(C)C(=O)[C@@H]21	17	13*	1	230
CCCNC(=O)c1ccc(N2CCC3(CC2)CC(c2ccccc2)=NO3)c(NC(=O)Cc2ccc(F)cc2)c1	-5	4	-3	811
COC(=O)c1cc(S(=O)(=O)N2CCN(c3ccc([N+](=O)[O-])cc3)CC2)c[nH]1	3	207*	0	82
FC(F)(F)Sc1ccc(NC(=S)NCc2ccccc2)cc1	-15	20*	24	716
COc1ccc(N2CCN(C(=O)CN3C(=O)NC4(CCCc5ccccc54)C3=O)CC2)cc1 (stereo unspecified)	0	0	16	414
Cc1ccc(Sc2ncnc3onc(C)c23)cc1	-4	0	-4	256
Cc1cc(Cl)c(OCCOCCN2CCN(C)CC2)c(Br)c1	-1	0	0	172
CC(NC(=O)c1ccco1)C(=O)N1CCN(S(=O)(=O)c2ccccc2C#N)CC1 (stereo unspecified)	9	0	-4	228
CN(C(=O)c1cccc(NC(=O)Cc2ccc(NC(=O)C3CCCN(C(=O)C4CCC4)C3)cc2)c1)C1CCC1 (stereo unspecified)	·	0	-4	·
O=C(COc1cccc(-n2cnnn2)c1)Nc1ccccc1	-3	-47	8	357
O=C(Nc1cccc(-c2csc(Nc3cccc(C(F)(F)F)c3)n2)c1)c1ccccc1	16	29*	3	252
O=C(CSc1nc2ccccc2o1)Nc1ccc(Cl)cc1	0	19*	4	576
Cc1[nH]n(C(N)=S)c(=O)c1N=Nc1cc(-c2ccc(Br)cc2)[nH]n1	-3	24*	12	192
COc1ccc(NC(=O)CCNC(=O)c2ccc([N+](=O)[O-])cc2)cc1S(=O)(=O)N1CCCCC1	·	2	9	·
NC(=O)COC(=O)CC(NC(N)=O)c1ccc(Cl)cc1 (stereo unspecified)	1	13*	-1	154
CCOC(=O)C(C)Sc1nc2c(c(=O)[nH]c(=O)n2C)n1C/C=C(/C)Cl (stereo unspecified)	-13	11*	-13	116
CSCCC(N=C1NS(=O)(=O)c2ccccc21)C(=O)N1CCCC(C(N)=O)C1 (stereo unspecified)	7	5	-1	253
SMILES	GASC-1 inh	GRIN3A LBD mod	Rtt109 HAT inh	T cell modulator
Cc1ccc(Cl)c2c1NC(=O)C2=O	0	-1	2	0.0*
CCCCOC(=O)c1c(C)oc2ccc(NS(=O)(=O)c3ccc4c5c(cccc35)C(=O)N4)cc12	0	15*	1	263
Cc1ccc(C(=O)Nc2ccc(S(=O)(=O)N3CCOCC3)cc2)cc1C	-6	22*	9	762
Nc1nc(-c2ccc3c(c2)CCCC3)c(CC(=O)O)s1	-12	35*	4	269
COc1ccc(OC)c2c(C)c(C)[nH]c12	1	10*	5	110
CCc1cc(C(=O)N(CC(C)C)c2c(N)n(Cc3ccccc3)c(=O)[nH]c2=O)sc1C	-9	-2	1	158
O=c1cc(-c2ccsc2)oc2ccc(-c3ccc4cc[nH]c4c3)cc12	4	15*	0	88
